Key:
Settings in all cases: pyramidal neuron
[1] = Ability to directly depolarize CA1 pyramidal neurons of rat hyppocampal slices before exposure to quisqualic acid; type: functional, cell-based
Outline: (§1)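 Transverse hippocampal slices (500 μM as printed) from 25-60 day old male Sprague-Dawley rats, preincubated 20-30 min in high Mg2+/low Ca2+ medium, held at 28 °C. Submerged in microperfusion chamber at 34 °C, 95% O2/5% CO2. Schaffer collateral stimulation, stratum radiatum recording of peak field potential amplitude. IC50 (50% inhibition) interpolated from concentration-response data, mean of four experiments; measured before and after 5 min 20 μM quisqualic acid, then after 10 min 2 mM L-α-AA reversal.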

[2] = Sensitization of CA1 pyramidal neurons to depolarizations by L-AP6 after exposure to quisqualic acid; type: functional, cell-based, Rattus norvegicus
[3] = Sensitization of CA1 pyramidal neurons to depolarizations by L-AP6 after reversal with L-alpha-AA; type: functional, cell-based, Rattus norvegicus
Outline: (§2)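 Rat (male Sprague-Dawley, 25-60 days) hippocampal slices, submerged, 34 °C, 95% O2/5% CO2; Schaffer collateral stimulation with stratum radiatum CA1 field potential recording. L-AP6 IC50 for 50% inhibition of peak amplitude interpolated from concentration-response curves, mean of four experiments; determined before and after slice exposure to sensitizing agent in place of quisqualic acid, then after 2 mM L-α-AA reversal.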

[4] = Sensitization of CA1 pyramidal neurons to depolarizations by L-AP6 before exposure to quisqualic acid; type: functional, cell-based, Rattus norvegicus; outline: as §2
[5] = Ability to directly depolarize CA1 pyramidal neurons of rat hyppocampal slices after exposure to quisqualic acid; type: functional, cell-based; outline: as §1
[6] = Ability to directly depolarize CA1 pyramidal neurons of rat hyppocampal slices after reversal with L-alpha-AA; type: functional, cell-based; outline: as §1
[7] = ability to directly depolarize CA1 pyramidal neurons of rat hyppocampal slices after exposure to quisqualic acid; type: functional, cell-based
Outline: (§3)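 Transverse hippocampal slices from 25-60 day old male Sprague-Dawley rats, preincubated 20-30 min in high Mg2+/low Ca2+ medium. Submerged at 34 °C under 95% O2/5% CO2. Schaffer collaterals stimulated; field potential peak amplitude recorded in CA1 stratum radiatum. Concentration-response curves run before, after 5 min 20 μM quisqualic acid, and after 10 min 2 mM L-α-AA reversal. IC50 interpolated; mean of four experiments.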

[8] = ability to directly depolarize CA1 pyramidal neurons of rat hyppocampal slices after reversal with L-alpha-AA; type: functional, cell-based; outline: as §3
[9] = ability to directly depolarize CA1 pyramidal neurons of rat hyppocampal slices before exposure to quisqualic acid; type: functional, cell-based; outline: as §3
[10] = sensitization of CA1 pyramidal neurons to depolarizations by L-AP6 after exposure to quisqualic acid; type: functional, cell-based, Rattus norvegicus
Outline: (§4)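 Male Sprague-Dawley rat (25-60 day) hippocampal slices were perfused at 34 °C. Schaffer collaterals were stimulated with field potential recording in CA1 stratum radiatum. L-AP6 concentration-response curves were run before and after exposure to test compound substituted for quisqualic acid, then after 10 min 2 mM L-α-AA. IC50 for 50% peak-amplitude inhibition was interpolated.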

[11] = sensitization of CA1 pyramidal neurons to depolarizations by L-AP6 after reversal with L-alpha-AA; type: functional, cell-based, Rattus norvegicus; outline: as §4
[12] = sensitization of CA1 pyramidal neurons to depolarizations by L-AP6 before exposure to quisqualic acid; type: functional, cell-based, Rattus norvegicus; outline: as §4
[13] = sensitization of CA1 pyramidal neurons by 2 to depolarizations by L-AP4, L-AP5 and L-AP6 after reversal with L-alpha-AA; type: functional, cell-based, Rattus norvegicus
Outline: (§5)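 Rat hippocampal slices were submerged at 34 °C under 95% O2/5% CO2. Stimulating and recording electrodes sat in CA1 stratum radiatum to record extracellular synaptic field potentials. IC50 of L-AP4, L-AP5 and L-AP6 was measured three times: before, after 20 min exposure to 20 mM test compound in place of quisqualic acid, and after 20 min 2 mM L-α-AA.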

[14] = sensitization of CA1 pyramidal neurons by 2 to depolarizations by L-AP4, L-AP5 and L-AP6 before exposure to quisqualic acid; type: functional, cell-based, Rattus norvegicus; outline: as §5
[15] = sensitization of CA1 pyramidal neurons by 2 to depolarizations by L-AP4,L-AP5 and L-AP6 after exposure to quisqualic acid; type: functional, cell-based, Rattus norvegicus; outline: as §5

| Compound | IC50 [1] [mM] | IC50 [2] [mM] | IC50 [4] [mM] | IC50 [5] [mM] | IC50 [10] [mM] | IC50 [13] [mM] | IC50 [14] [mM] | further results |
| --- | --- | --- | --- | --- | --- | --- | --- | --- |
| O=C(O)[C@@H]1C[C@@H](n2oc(=O)[nH]c2=O)CN1 | 1 | 0.78 | > 10 | 0.53 | – | – | – | IC50 [3]: > 10 mM; IC50 [6]: 1.1 mM |
| O=C(O)[C@@H]1C[C@H](n2oc(=O)[nH]c2=O)CN1 | 0.015 | > 10 | > 10 | 0.014 | – | – | – | – |
| N[C@@H](CCn1oc(=O)[nH]c1=O)C(=O)O | – | – | – | – | 0.17 | – | – | IC50 [7]: 0.0055 mM; IC50 [8]: 0.02 mM; IC50 [9]: 0.0098 mM; IC50 [11]: 12 mM; IC50 [12]: 11 mM |
| O=C(O)CCn1oc(=O)[nH]c1=O | > 10 | > 10 | > 10 | > 10 | – | – | – | – |
| NCCn1oc(=O)[nH]c1=O | 5.4 | > 10 | > 10 | 3.8 | – | – | – | – |
| NC(CCCP(=O)(O)O)C(=O)O (centres undefined) | – | – | – | – | – | 2.2 | 2.3 | IC50 [15]: 0.31 mM |
| NC(CCCCP(=O)(O)O)C(=O)O (centres undefined) | – | – | – | – | 0.17 | 12 | 11 | – |
| N[C@@H](CCP(=O)(O)O)C(=O)O | – | – | – | – | – | 1.7 | 1.5 | IC50 [15]: 0.26 mM |
| N[C@@H](Cn1oc(=O)[nH]c1=O)C(=O)O [QUISQUALATE] | – | – | – | – | 0.04 | – | – | IC50 [7]: 0.004 mM; IC50 [8]: 0.026 mM; IC50 [9]: 0.007 mM; IC50 [11]: 1.9 mM; IC50 [12]: > 10 mM |
